Experimental data reported in ChEMBL document CHEMBL1148638, “Aminopyridine-based c-Jun N-terminal kinase inhibitors with cellular activity and minimal cross-kinase activity” (J Med Chem, 2006).

Assays:
[1] = target: Mast/stem cell growth factor receptor Kit (Homo sapiens, UniProt P10721); assay: Inhibition of cKit
Outline: (§1)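 Tyrosine kinases (recombinant, His/GST-purified or commercial) measured by HTRF: 0.5 µM biotinylated peptide, ATP 10 µM to 1 mM, inhibitor in 2% DMSO, 1 h in 50 mM Hepes pH 7.4 with MgCl2, MnCl2, Na3VO4, DTT, BSA. IC50 from six-point titrations; Ki via Cheng-Prusoff.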

[2] = target: Activated CDC42 kinase 1 (Homo sapiens, UniProt Q07912); assay: Inhibition of CDC42
Chain of Activated CDC42 kinase 1 (Q07912 whole entry): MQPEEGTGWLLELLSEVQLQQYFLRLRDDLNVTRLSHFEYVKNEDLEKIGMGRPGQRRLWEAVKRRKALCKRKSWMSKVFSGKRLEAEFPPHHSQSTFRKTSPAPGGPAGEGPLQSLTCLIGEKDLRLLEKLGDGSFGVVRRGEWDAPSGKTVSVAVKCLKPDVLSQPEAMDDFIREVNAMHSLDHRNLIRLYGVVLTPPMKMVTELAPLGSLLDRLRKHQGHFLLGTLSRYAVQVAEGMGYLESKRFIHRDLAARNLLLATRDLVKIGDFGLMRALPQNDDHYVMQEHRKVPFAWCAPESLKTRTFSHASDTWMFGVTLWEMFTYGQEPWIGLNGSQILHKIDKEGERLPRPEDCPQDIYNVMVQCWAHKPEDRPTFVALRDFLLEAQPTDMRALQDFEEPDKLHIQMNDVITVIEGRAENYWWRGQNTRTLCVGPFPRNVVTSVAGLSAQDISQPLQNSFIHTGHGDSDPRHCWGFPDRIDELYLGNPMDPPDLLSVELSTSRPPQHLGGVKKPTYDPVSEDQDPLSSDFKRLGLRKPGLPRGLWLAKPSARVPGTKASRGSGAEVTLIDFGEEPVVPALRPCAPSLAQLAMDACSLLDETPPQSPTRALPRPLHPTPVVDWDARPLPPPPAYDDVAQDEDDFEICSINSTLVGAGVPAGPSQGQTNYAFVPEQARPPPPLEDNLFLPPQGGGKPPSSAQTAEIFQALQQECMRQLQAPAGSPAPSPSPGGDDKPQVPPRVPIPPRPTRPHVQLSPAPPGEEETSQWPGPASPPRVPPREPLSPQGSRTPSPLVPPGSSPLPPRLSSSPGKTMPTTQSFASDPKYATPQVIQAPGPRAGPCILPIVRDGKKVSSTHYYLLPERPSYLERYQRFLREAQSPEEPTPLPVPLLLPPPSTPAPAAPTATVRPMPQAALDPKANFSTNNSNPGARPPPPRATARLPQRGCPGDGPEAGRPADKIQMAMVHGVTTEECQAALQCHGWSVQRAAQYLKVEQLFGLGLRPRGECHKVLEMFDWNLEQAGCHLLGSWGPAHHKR
Outline: (§2)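 Recombinant kinases were commercial, or baculovirus-expressed and purified by His-tag or GST affinity. Each was incubated 1 h with biotinylated substrate peptide (2 µM), γ-[33P]-ATP (5 µM) and inhibitor (3-10000 nM, 2% DMSO) in 25 mM Hepes pH 7.5, 10 mM MgCl2, Na3VO4. Reactions were stopped with EDTA/NaCl and read by streptavidin FlashPlate capture. IC50 came from titrations, converted to Ki by Cheng-Prusoff.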

[3] = target: T1, Serine/threonine-protein kinase Sgk1 (Homo sapiens, UniProt O00141); assay: Inhibition of SGK
T1 sequence (O00141 whole entry): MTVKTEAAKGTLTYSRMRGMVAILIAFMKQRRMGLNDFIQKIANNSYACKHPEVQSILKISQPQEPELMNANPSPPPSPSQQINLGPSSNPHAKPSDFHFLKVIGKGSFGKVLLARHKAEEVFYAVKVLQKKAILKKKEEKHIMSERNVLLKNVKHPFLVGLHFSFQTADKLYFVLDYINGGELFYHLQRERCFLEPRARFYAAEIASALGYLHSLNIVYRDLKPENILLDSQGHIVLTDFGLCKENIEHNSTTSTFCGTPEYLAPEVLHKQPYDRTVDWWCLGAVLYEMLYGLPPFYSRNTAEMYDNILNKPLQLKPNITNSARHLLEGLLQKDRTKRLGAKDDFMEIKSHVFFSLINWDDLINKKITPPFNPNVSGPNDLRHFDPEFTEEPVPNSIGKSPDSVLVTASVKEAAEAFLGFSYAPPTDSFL

[4] = target: Tyrosine-protein kinase ABL1 (Homo sapiens, UniProt P00519); assay: Inhibition of Abl
Outline: (§3)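 Recombinant tyrosine kinases were incubated 1 h with biotinylated peptide (0.5 µM), ATP (10 µM to 1 mM) and inhibitor in 2% DMSO. Buffer was 50 mM Hepes pH 7.4 with MgCl2, MnCl2 and vanadate. Detection was HTRF: Eu anti-pY antibody plus streptavidin-APC, read 60 min later. IC50 came from titration curves, converted to Ki by Cheng-Prusoff.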

[5] = target: Vascular endothelial growth factor receptor 1 (Homo sapiens, UniProt P17948); assay: Inhibition of Flt1; outline: as §3
[6] = target: T2, Calcium/calmodulin-dependent protein kinase type IV (Homo sapiens, UniProt Q16566); assay: Inhibition of CaMK4; outline: as §2
T2 sequence (Q16566 whole entry): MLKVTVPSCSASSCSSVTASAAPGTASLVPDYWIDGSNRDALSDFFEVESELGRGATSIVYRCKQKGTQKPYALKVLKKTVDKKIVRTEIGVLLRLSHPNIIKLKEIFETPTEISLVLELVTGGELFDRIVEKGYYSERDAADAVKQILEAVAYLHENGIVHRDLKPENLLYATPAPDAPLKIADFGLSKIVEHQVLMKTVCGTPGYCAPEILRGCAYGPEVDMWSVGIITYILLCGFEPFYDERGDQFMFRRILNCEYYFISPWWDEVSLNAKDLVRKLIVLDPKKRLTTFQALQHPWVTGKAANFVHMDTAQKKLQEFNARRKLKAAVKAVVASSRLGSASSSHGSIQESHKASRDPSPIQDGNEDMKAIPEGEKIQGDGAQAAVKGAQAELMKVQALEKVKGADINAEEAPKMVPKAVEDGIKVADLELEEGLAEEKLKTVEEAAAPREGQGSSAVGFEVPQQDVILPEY

[7] = target: Tyrosine-protein kinase Blk (Homo sapiens, UniProt P51451)
Chain of Tyrosine-protein kinase Blk (P51451 whole entry): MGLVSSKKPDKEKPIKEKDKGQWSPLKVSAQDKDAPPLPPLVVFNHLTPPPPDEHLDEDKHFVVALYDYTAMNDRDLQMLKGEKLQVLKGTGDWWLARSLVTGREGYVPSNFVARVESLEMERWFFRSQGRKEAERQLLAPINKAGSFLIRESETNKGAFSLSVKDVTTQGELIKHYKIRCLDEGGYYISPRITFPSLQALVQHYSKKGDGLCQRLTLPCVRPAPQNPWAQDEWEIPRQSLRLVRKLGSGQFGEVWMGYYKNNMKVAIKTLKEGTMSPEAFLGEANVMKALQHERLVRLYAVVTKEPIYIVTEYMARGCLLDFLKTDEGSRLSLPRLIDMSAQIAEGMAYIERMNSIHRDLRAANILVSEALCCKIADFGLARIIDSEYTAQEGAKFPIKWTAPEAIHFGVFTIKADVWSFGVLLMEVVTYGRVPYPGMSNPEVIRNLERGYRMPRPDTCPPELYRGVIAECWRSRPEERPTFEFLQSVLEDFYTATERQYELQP

[8] = target: Tyrosine-protein kinase JAK2 (Homo sapiens, UniProt O60674); assay: Inhibition of JAK2; outline: as §3
[9] = target: Serine/threonine-protein kinase pim-2 (Homo sapiens, UniProt Q9P1W9); assay: Inhibition of Pim2
Chain of Serine/threonine-protein kinase pim-2 (Q9P1W9 whole entry): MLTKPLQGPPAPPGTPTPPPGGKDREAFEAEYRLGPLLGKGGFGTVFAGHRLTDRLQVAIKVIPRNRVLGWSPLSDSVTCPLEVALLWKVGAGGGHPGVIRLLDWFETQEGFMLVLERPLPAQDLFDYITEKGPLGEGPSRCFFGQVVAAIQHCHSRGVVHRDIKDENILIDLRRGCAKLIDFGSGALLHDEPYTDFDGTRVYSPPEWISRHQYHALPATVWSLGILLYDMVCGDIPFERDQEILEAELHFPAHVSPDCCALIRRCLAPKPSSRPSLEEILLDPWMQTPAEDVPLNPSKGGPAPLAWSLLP

[10] = target: Tyrosine-protein kinase Lyn (Homo sapiens, UniProt P07948); assay: Inhibition of Lyn; outline: as §3
[11] = target: Tyrosine-protein kinase Fyn (Homo sapiens, UniProt P06241); assay: Inhibition of Fyn; outline: as §3
Chain of Tyrosine-protein kinase Fyn (P06241 whole entry): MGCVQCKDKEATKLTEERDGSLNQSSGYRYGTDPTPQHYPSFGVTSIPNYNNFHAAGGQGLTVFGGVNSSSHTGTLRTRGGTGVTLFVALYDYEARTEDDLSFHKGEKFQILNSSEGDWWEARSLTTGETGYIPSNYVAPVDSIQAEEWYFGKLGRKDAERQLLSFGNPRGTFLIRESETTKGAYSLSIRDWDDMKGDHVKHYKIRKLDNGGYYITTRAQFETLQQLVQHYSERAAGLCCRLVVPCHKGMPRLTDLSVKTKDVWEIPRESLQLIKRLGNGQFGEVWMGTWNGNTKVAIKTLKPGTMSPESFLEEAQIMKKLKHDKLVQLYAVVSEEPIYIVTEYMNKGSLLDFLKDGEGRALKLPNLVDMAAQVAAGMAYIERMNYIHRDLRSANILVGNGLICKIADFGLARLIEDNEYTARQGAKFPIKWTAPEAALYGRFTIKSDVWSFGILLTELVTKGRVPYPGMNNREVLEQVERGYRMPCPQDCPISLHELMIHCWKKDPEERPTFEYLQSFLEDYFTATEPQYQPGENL

[12] = target: Receptor tyrosine-protein kinase erbB-2 (Homo sapiens, UniProt P04626); assay: Inhibition of ErbB2; outline: as §3
Chain of Receptor tyrosine-protein kinase erbB-2 (P04626 whole entry): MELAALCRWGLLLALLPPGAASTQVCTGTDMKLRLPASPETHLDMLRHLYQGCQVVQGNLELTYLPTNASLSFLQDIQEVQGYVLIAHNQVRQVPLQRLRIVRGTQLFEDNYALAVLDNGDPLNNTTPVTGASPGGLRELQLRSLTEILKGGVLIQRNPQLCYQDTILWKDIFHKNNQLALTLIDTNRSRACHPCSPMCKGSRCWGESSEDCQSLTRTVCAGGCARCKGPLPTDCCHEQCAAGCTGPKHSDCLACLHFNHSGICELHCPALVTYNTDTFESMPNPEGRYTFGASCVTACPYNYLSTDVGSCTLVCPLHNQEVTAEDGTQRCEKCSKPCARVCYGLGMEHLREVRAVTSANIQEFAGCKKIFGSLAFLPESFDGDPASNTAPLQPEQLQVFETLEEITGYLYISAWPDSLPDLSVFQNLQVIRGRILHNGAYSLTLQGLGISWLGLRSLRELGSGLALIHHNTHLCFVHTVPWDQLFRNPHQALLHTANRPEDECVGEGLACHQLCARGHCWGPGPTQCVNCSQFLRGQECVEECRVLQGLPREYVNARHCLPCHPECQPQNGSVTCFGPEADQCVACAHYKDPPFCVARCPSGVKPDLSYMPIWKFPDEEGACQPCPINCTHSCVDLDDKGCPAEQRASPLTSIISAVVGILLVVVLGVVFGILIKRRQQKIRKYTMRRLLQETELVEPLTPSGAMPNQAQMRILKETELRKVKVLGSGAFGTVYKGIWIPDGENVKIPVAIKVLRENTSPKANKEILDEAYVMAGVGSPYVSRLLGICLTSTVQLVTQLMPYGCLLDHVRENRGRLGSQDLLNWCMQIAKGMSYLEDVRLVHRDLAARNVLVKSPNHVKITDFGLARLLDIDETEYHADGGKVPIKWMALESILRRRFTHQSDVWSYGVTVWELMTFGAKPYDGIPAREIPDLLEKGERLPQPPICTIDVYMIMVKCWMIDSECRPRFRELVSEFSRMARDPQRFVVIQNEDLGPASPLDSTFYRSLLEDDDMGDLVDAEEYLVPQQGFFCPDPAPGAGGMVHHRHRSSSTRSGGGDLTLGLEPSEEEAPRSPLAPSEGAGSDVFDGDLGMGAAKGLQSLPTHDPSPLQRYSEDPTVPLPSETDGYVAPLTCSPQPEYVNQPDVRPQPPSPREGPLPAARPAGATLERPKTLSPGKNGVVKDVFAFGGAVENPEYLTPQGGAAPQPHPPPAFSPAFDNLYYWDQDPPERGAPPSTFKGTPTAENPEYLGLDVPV

[13] = target: Tyrosine-protein kinase JAK3 (Homo sapiens, UniProt P52333); assay: Inhibition of JAK3; outline: as §3
[14] = target: Death-associated protein kinase 3 (Homo sapiens, UniProt O43293); assay: Inhibition of ZipK
Chain of Death-associated protein kinase 3 (O43293 whole entry): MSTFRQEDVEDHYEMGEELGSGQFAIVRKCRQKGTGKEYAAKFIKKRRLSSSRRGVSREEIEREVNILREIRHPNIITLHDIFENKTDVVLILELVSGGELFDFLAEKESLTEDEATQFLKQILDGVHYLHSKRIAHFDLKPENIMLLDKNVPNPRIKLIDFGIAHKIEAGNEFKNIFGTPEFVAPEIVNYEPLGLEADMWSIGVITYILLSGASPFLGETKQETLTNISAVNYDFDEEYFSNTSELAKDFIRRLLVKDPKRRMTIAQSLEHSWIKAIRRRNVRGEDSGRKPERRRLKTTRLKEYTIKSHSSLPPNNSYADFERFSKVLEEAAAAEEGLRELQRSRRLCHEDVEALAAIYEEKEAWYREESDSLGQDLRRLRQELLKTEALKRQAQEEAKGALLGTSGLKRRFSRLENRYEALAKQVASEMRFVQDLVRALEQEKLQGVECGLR

[15] = target: Proto-oncogene tyrosine-protein kinase Src (Homo sapiens, UniProt P12931); assay: Inhibition of Src; outline: as §1
[16] = target: Receptor-type tyrosine-protein kinase FLT3 (Homo sapiens, UniProt P36888); assay: Inhibition of Flt3; outline: as §3
[17] = target: Insulin receptor (Homo sapiens, UniProt P06213)
[18] = target: Hepatocyte growth factor receptor (Homo sapiens, UniProt P08581)
[19] = target: Fibroblast growth factor receptor 3 (Homo sapiens, UniProt P22607); assay: Inhibition of FGFR3; outline: as §3
[20] = target: Tyrosine-protein kinase Lck (Homo sapiens, UniProt P06239)
[21] = target: Serine/threonine-protein kinase PAK 4 (Homo sapiens, UniProt O96013); assay: Inhibition of PAK4; outline: as §2
[22] = target: BDNF/NT-3 growth factors receptor (Homo sapiens, UniProt Q16620); assay: Inhibition of TrkB; outline: as §1
[23] = target: Fibroblast growth factor receptor (Homo sapiens, UniProt P22607+P11362+P22455+P21802); assay: Inhibition of FGFR; type: protein assay; outline: as §3
[24] = target: Macrophage colony-stimulating factor 1 receptor (Homo sapiens, UniProt P07333); assay: Inhibition of CSF1R; outline: as §3
[25] = target: High affinity nerve growth factor receptor (Homo sapiens, UniProt P04629)
[26] = target: 3-phosphoinositide-dependent protein kinase 1 (Homo sapiens) (UniProt O15530); assay: Inhibition of PDK1
[27] = target: Inhibitor of nuclear factor kappa-B kinase subunit beta (Homo sapiens, UniProt O14920); assay: Inhibition of IKK-beta; outline: as §2
[28] = target: Non-receptor tyrosine-protein kinase TYK2 (Homo sapiens, UniProt P29597); assay: Inhibition of Tyk2; outline: as §1
[29] = Plasma clearance in iv dosed Sprague-Dawley rat; type: ADME, organism-based
[30] = Half life in iv dosed Sprague-Dawley rat; type: ADME, organism-based; conditions: in vivo
Outline: (§4)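 Sprague-Dawley rats received 5 mg/kg intravenously. Half-life is reported in hours. AUC is total drug exposure after iv dosing, from t = 0 to t = ∞, in µg·h/mL.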

[31] = AUC in po dosed Sprague-Dawley rat; type: ADME, organism-based; conditions: plasma
Outline: (§5)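 Sprague-Dawley rats were dosed orally. Oral half-life is reported in hours and Cmax as the maximum plasma concentration in µM. AUC is total oral exposure from t = 0 to t = ∞, in µg·h/mL.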

[32] = Half life in po dosed Sprague-Dawley rat; type: ADME, organism-based; conditions: in vivo; outline: as §5
[33] = Oral bioavailability in Sprague-Dawley rat; type: ADME, organism-based; conditions: in vivo
[34] = Volume of distribution in iv dosed Sprague-Dawley rat; type: ADME, organism-based; conditions: in vivo, read-out: Vdss
[35] = AUC in iv dosed Sprague-Dawley rat; type: ADME, organism-based; conditions: plasma; outline: as §4
[36] = Tmax in po dosed Sprague-Dawley rat; type: ADME, organism-based; conditions: in vivo
[37] = Volume of distribution at steady state in iv dosed Sprague-Dawley rat; type: ADME, organism-based; conditions: in vivo, read-out: Vss
[38] = target: Mitogen-activated protein kinase 13 (Homo sapiens, UniProt O15264)
[39] = Cmax in po dosed Sprague-Dawley rat; type: ADME, organism-based; design: route oral; conditions: in vivo; outline: as §5

Chain of Mast/stem cell growth factor receptor Kit (P10721 whole entry): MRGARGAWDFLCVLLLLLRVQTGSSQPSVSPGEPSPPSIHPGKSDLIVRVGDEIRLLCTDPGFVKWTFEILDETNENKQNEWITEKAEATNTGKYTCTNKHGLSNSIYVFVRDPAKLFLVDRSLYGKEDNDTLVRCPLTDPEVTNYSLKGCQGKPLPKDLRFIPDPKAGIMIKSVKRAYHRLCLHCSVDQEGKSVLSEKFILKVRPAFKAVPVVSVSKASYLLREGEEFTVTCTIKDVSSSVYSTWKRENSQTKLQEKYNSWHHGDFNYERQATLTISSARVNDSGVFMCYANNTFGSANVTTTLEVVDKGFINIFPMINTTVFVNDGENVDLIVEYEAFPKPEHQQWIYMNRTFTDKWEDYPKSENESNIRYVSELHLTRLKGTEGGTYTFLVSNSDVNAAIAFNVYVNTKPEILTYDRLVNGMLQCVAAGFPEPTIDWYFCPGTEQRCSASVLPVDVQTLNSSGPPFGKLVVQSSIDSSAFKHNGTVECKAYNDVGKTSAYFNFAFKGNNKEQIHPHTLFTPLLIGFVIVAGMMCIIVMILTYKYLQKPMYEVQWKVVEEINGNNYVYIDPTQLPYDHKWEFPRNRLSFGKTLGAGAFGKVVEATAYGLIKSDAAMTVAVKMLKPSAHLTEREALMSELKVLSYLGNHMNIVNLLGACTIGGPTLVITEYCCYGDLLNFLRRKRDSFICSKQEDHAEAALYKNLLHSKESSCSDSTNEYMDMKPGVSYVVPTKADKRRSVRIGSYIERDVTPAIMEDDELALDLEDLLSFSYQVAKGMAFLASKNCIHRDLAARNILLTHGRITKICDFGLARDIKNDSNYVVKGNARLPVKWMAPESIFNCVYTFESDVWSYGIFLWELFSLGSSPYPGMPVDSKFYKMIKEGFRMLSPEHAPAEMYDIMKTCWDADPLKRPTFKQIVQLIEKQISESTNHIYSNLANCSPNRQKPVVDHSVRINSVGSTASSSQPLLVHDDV

Row | Ki [1] [µM] | Ki [2] [µM] | Ki [3] [µM] | Ki [4] [µM] | Ki [5] [µM] | Ki [6] [µM] | Ki [7] [µM] | Ki [8] [µM] | Ki [9] [µM] | Ki [10] [µM] | Ki [11] [µM] | Ki [12] [µM] | Ki [13] [µM] | Compound | Ki [14] [µM] | other results
1 | > 1.2 | > 9.5 | > 9.4 | > 0.71 | > 0.44 | > 8.6 | > 1.5 | > 1.5 | > 1.4 | > 1.7 | > 0.81 | > 1.4 | > 1.7 | CCOc1nc(NC(C)=O)cc(N)c1C#N | > 1.4 | –
2 | > 1.2 | > 9.5 | > 9.4 | > 0.71 | > 0.44 | > 8.6 | > 1.5 | > 1.5 | > 1.4 | > 1.7 | > 0.81 | > 1.4 | > 1.7 | CC(=O)Nc1cc(N)c(C#N)c(-c2ccccc2)n1 | > 1.4 | Ki [15]: > 1.9 µM; Ki [16]: > 2.5 µM; Ki [17]: > 5.2 µM; Ki [18]: > 2.9 µM; Ki [19]: > 1.9 µM; Ki [20]: > 2.7 µM; Ki [21]: > 5.5 µM; Ki [22]: > 4.5 µM; Ki [23]: > 4.7 µM; Ki [24]: > 2.5 µM; Ki [25]: > 2.5 µM; Ki [26]: > 3.8 µM; Ki [27]: > 3.2 µM; Ki [28]: > 1.9 µM
3 | – | > 9.5 | > 9.4 | – | – | > 8.6 | – | – | – | – | – | – | – | CCOc1nc(NC(=O)Cc2cc(OC)ccc2OC)cc(N)c1C#N | – | clearance [29]: 1.2 L/h/kg; half-life [30]: 1.4 h; AUC [31]: 0.11 µg·h/mL; half-life [32]: 1.1 h; bioavailability [33]: 2.7%; Vd [34]: 2.6 L/kg; AUC [35]: 4.1 µg·h/mL; Tmax [36]: 1.98 min; Vd [37]: 1.2 L/kg; Ki [38]: > 6.9 µM; Cmax [39]: 0.31 µM
